Assay outcomes deposited in PubChem BioAssay by several laboratories.
Compounds with a hit are over-represented: about 6.4% of the library has one in this group of screens.
NR3A LBD binder: binders of NR3A ligand-binding domain, primary screen, biophysical, differential scanning fluorimetry, uHTS. NR3A LBD differential scanning fluorimetry, Tm shift; 0% = protein alone, 100% = glycine-bound protein. AID 1259313, 2017. Tm shift relative to glycine control, % at 25 µM. 340,000 compounds, 2.5% hits;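 active = melting temperature shift of at least 10% of the positive control shift, at one fixed dose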
CHOP inhibitor: inhibitors of CHOP promoter induction, primary screen, cell-based, unfolded protein response, luciferase reporter; 220,000 compounds, 3.8% hits; CHO-K1 CHOP-promoter luciferase, tunicamycin-induced, 15-18 h; inhibition, % at 10 µM;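 active = compounds that reduced the stress-induced luciferase reporter signal by more than about 70% of percent inhibition, limit read from the data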;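 also: 0% = tunicamycin plus vehicle and 100% = wells without tunicamycin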
WT yeast gro inh: growth inhibition of WT strain, primary screen, mitochondrial fusion inhibitor project, WT and mutant strains, chemical genetic; mitochondrial fusion phenotypic screen; inhibition, % at 10 µM; 190,000 compounds, 2.1% hits; AID 1362, 2008; in the data active = inhibition above about 58%; tested in S. cerevisiae
MPTP block: mitochondrial permeability transition pore inhibitors, primary screen, biochemical, isolated mouse mitochondria, absorbance. 360,000 compounds, 1.4% hits. inhibition, % at 10 µM. Ca2+ swelling absorbance, 30 min;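 active = inhibition of 50% or more, scaled per plate between neutral and stimulator controls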;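 also: 0% = DMSO wells given calcium and 100% = 1 mM EGTA wells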
Tb MetRS inh: T. brucei MetRS inhibitors, primary screen, biochemical, luminescence. inhibition, % at 11.9 µM. 360,000 compounds, 0.4% hits. purified T. brucei MetRS, ATP depletion, Kinase-Glo luminescence. AID 624268, 2012;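 active = inhibition above a per-plate cutoff of the control wells' mean inhibition plus 3 SD, cut at about 5.5% in these data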;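 also: 0% = DMSO wells median and 100% = median of wells with control inhibitor compound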
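Dosing: 11.9 µM compound single dose, 0.9% DMSO; Assay system: purified T. brucei MetRS enzyme; Measured by: Kinase-Glo luciferase luminescence reporting remaining unconsumed ATP; Schedule: 15 min plus 2 h at 25 °C.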
EBV gp42 inh: Epstein-Barr virus gp42 inhibitors, primary screen, biochemical, uHTS, fluorescence polarization. Glycoprotein 42 (Epstein-Barr virus (strain AG876)), Q1HVG2. Fluorescence polarization binding assay, mP read-out. inhibition, % (tested at 21.74 µM). 220,000 compounds, 0.42% hits; in the data active = inhibition above about 50%
Target sequence (Q1HVG2 whole entry, looked up): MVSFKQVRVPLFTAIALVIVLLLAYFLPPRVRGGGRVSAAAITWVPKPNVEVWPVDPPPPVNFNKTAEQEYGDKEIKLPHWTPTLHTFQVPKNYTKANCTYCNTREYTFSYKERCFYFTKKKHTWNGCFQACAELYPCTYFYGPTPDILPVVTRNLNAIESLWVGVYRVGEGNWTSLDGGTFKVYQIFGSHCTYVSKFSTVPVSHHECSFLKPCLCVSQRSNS
Tb MetRS conf: T. brucei MetRS inhibitors, confirmation, biochemical, luminescence; inhibition, % at 11.9 µM; shares compounds with Tb MetRS inh; 1,400 compounds, 93% hits; T. brucei MetRS enzyme, luminescence (ATP depletion); in the data active = inhibition above about 7%
Jurkat cytotox: Jurkat T cell cytotoxicity, cytotoxicity control for T. brucei MetRS inhibitor project, luminescence, high throughput; shares compounds with Tb MetRS inh; Jurkat cells viability, ATP luminescence; inhibition, % at 8.3 µM; 1,400 compounds, 12% hits; in the data active = inhibition above about 15%;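 also: 0% = vehicle and 100% = reference inhibitor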
TbMetRS FP orth: T. brucei MetRS inhibitors, orthogonal assay for T. brucei MetRS inhibitor project, biochemical, fluorescence polarization; purified T. brucei MetRS; 1,400 compounds, 44% hits; shares compounds with Tb MetRS inh; inhibition, % at 11.9 µM; in the data active = inhibition above about 17%;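 also: 0% = vehicle wells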
* hit, by the source's call; · = not tested or not shown.

SMILES	NR3A LBD binder	CHOP inhibitor	WT yeast gro inh	MPTP block	Tb MetRS inh	EBV gp42 inh	Tb MetRS conf	Jurkat cytotox	TbMetRS FP orth
C[C@H](O)[C@@H]1C(=O)N2CCc3c([nH]c4ccccc34)[C@@H]2C[C@@H]1N(C)S(=O)(=O)c1ccccc1	·	·	·	-5	27*	·	23*	5	8
OCCCNc1ncnc2c1[nH]c1ccccc12	-2	14	·	3	22*	-9	39*	3	23*
O=C(Nc1ccc(F)cc1)C1CC(=O)n2c(nc3ccccc32)N1 (stereo not drawn)	-3	33	-5	1	18*	-22	34*	1	12
CC(=O)OCC1OC(Sc2cccc3cccnc23)C(OC(C)=O)C(OC(C)=O)C1OC(C)=O (stereo not drawn)	2	-20	6	1	0	-25	·	·	·
CCCN1C2=NS(=O)(=O)CCN2c2ccccc21	-4	1	-42	2	-1	-23	·	·	·
Cc1ccc(OCCn2ccnc2)c(C)c1	-1	·	·	2	0	·	·	·	·
COc1cccc(NC(=O)CSc2nnc3c(n2)[nH]c2ccc(C)cc23)c1	0	·	·	2	80*	·	96*	4	93*
CCOC(=O)c1ccc2c(c1)NCc1cccc(OC)c1O2	9	1	·	1	5.8*	14	11*	11	9
COc1ccc2ccccc2c1/C=N/Nc1ccc(Cl)c(C(=O)O)c1	-29	·	·	2	0	·	·	·	·
Cc1ccc(-n2nnnc2SCC(=O)NC(=O)Nc2ccc3c(c2)OCCO3)cc1	-4	15	-1	4	0	-5	·	·	·
O=C(CCC(=O)Nc1ccccc1Cl)N/N=C/c1c[nH]c2ccccc12	3	5	10	-2	8.0*	10	16*	-3	2
CC(=O)Nc1ccc(Nc2nc(C)nc3c2nnn3Cc2ccccc2Cl)cc1	0	·	·	1	0	·	·	·	·
Cc1ccc2nc(-c3cccc(NC(=O)c4ccco4)c3)[nH]c2c1	5	2	13	-1	6.0*	-14	9.1*	9	56*
O=C(C(=O)N1CCN(Cc2ccc3c(c2)OCO3)CC1)c1c[nH]c2ccccc12	2	·	·	0	9.6*	·	25*	7	8
Cc1noc(C)c1COC(=O)CCCOc1ccc(Cl)cc1Cl	4	57	17	-2	7.0*	-2	19*	-2	15
O=C(CN1CCN(Cc2ccc(Cl)cc2)CC1)N/N=C/c1c[nH]c2ccccc12	-1	20	9	-1	8.4*	1	31*	0	16
CCOc1ccc(CONS(=O)(=O)c2ccc(NC(C)=O)cc2)cc1Cl	0	26	9	42	42*	1	67*	7	57*
COc1c(Br)cc(Br)cc1/C=N/NC(=O)c1ccncc1	-1	23	-20	-4	0	-3	·	·	·
COCC(=O)N1C[C@H](C)[C@H](OC)CN(C)C(=O)c2cc(NC(=O)Nc3cccc(F)c3)ccc2OC[C@@H]1C	·	·	·	2	34*	·	43*	-3	18*
